# Data reported in PMC10582660 (Clinical and Translational Science, 2023).
# Several values for one entry are separate records, joined by “and”; a condition that tells them apart may be missing. Identical values can stand only once.
# Columns and labels:
# OCT2 = target: T1, OCT2 (Homo sapiens, UniProt O15244); experiment: Raloxifene as a substrate for uptake transporters; format: in vitro ADME; details: raloxifene 1, 10 μM, 2, 20 min, two‐fold cutoff
# T1 sequence (O15244 1-555): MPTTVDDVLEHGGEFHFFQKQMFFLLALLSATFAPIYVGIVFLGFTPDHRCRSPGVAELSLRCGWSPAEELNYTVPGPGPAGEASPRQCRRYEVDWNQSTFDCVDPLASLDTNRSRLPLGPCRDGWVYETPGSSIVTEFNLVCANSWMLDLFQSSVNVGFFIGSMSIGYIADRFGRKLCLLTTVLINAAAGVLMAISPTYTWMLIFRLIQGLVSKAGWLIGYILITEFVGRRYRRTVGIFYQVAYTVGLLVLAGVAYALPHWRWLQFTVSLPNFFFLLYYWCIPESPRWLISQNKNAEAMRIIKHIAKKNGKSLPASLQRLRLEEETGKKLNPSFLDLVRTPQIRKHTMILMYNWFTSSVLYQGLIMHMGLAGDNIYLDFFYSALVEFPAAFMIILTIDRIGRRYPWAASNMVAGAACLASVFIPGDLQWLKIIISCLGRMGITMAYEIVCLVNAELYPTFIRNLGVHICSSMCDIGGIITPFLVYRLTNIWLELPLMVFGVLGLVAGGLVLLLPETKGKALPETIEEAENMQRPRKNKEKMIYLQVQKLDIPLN
# Procedure, shortened: (§1)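 Uptake of test compound (1 and 10 μM, 2 and 20 min) measured in transporter-expressing HEK293 or MDCKII cells or inside-out membrane vesicles. Run with positive-control probe substrates and inhibitors, plus empty-vector or untransfected control cells. Fold-accumulation relative to control cells judged against a two-fold cutoff for substrate status.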
# OAT1 = target: T2, OAT1 (Homo sapiens, UniProt Q4U2R8); experiment: Raloxifene as a substrate for uptake transporters; format: in vitro ADME; details: raloxifene 1, 10 μM, 2, 20 min, two‐fold cutoff
# T2 sequence (Q4U2R8 1-563): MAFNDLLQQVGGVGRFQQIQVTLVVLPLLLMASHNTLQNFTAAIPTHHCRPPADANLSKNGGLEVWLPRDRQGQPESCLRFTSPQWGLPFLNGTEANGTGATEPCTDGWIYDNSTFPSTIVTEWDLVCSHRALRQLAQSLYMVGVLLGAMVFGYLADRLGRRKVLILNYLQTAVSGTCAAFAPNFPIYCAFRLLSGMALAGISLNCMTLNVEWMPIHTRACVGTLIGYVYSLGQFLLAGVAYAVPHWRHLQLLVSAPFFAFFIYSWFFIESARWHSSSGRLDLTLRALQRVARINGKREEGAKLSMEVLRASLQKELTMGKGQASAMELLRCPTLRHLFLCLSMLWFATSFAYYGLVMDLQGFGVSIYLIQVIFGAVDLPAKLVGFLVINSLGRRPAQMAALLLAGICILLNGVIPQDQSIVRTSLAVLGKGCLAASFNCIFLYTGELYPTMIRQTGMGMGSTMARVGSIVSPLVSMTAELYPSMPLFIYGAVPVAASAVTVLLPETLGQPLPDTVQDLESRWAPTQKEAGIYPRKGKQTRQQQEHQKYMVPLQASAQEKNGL
# Procedure, shortened: as §1
# NTCP = target: T3, NTCP (Homo sapiens, UniProt Q14973); experiment: Raloxifene as a substrate for uptake transporters; format: in vitro ADME; details: raloxifene 1, 10 μM, 2, 20 min, two‐fold cutoff
# T3 sequence (Q14973 1-349): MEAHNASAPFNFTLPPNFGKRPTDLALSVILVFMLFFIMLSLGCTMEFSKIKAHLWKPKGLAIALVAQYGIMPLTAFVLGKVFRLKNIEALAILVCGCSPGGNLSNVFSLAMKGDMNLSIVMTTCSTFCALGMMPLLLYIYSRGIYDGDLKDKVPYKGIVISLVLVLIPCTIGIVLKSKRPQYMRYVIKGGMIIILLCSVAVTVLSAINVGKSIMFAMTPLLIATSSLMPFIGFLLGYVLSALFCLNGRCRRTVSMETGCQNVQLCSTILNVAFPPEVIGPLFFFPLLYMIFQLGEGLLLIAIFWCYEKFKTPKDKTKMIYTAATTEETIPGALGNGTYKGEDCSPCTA
# Procedure, shortened: as §1
# [1] = Follow-up exploratory clinical study: raloxifene stool recovery; format: in vivo, human; details: for Raloxifene dose recovery0–48h in stool, geometric mean (CV%): stool 0 to 48 h relative to dose
# Procedure, shortened: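 Stool collected within 48 h pre-dose and all movements 0–24 and 24–48 h post-dose (water vs acute green tea arms), held at −20°C. Blended with water (1:2.5 by weight), stored at −80°C. Methanol/0.1% formic acid extraction with internal standards. 1×, 10× and 100× dilutions dried, reconstituted, quantified by UHPLC–MS/MS (calibration 0.06–400 nM). Recovery 0–48 h expressed as % of administered dose.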
# OATP1B1 = target: T4, OATP1B1 (Homo sapiens, UniProt Q9Y6L6); experiment: Raloxifene as a substrate for uptake transporters; format: in vitro ADME; details: raloxifene 1, 10 μM, 2, 20 min, two‐fold cutoff
# T4 sequence (Q9Y6L6 1-691): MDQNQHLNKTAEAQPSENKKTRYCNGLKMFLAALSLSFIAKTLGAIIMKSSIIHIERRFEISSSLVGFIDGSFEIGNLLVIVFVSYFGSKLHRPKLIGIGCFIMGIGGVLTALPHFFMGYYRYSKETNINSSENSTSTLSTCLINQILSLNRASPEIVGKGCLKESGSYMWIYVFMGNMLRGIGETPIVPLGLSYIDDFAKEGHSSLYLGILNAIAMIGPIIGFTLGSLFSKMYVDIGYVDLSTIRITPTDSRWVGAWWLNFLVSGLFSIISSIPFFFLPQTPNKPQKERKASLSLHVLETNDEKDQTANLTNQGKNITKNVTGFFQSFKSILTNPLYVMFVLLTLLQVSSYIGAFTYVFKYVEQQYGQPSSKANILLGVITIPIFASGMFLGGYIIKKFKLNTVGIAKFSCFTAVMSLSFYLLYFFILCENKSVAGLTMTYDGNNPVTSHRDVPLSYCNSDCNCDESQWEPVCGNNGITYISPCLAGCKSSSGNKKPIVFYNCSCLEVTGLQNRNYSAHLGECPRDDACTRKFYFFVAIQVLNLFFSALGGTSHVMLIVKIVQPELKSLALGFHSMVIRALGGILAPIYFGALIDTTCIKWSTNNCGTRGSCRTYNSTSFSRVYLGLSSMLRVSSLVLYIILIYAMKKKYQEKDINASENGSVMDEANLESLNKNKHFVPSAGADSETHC
# Procedure, shortened: as §1
smiles,measurement,setting,value
"O=C(c1ccc(OCCN2CCCCC2)cc1)c1c(-c2ccc(O)cc2)sc2cc(O)ccc12 [Raloxifene, raloxifene, reference compound]",fold‐accumulation,OCT2,0.90–1.15
same,fold‐accumulation,OAT1,0.72–0.91
same,fold‐accumulation,NTCP,1.14–1.33
same,Raloxifene dose recovery0–48h green tea/baseline ratio (90% CI),[1]; acute green tea vs baseline,1.05 (0.45–2.43)
same,Percentage change in raloxifene stool recovery,"[1]; baseline to acute green tea, individual participants",−70% and 440% and −80% and 300% and 10% and −14%
same,Raloxifene stool recovery,"[1]; baseline, individual participants no. 8, 11, 12, 16, 17, 18",1.7% and 0.27% and 93.8% and 18.0% and 17.4% and 69.8%
same,"Raloxifene dose recovery0–48h in stool, geometric mean (CV%)",[1]; acute green tea,10.6 (103) %
same,"Raloxifene dose recovery0–48h in stool, geometric mean (CV%)",[1]; baseline,10.1 (115) %
same,fold‐accumulation,OATP1B1,1.04–1.19
